Test results taken from ChEMBL document CHEMBL4342502, “Synthesis and Antichlamydial Activity of Molecules Based on Dysregulators of Cylindrical Proteases” (J Med Chem, 2020).
Active and inactive are the calls of the source. The rule behind the calls is not given here.

Tests used:
[1] = Toxicity in Drosophila melanogaster assessed as survival rate at 0.25 to 1 mM; settings: 1000 µM
Outline: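 Drosophila SMART assay using third-instar larvae (72 ± 4 h) from ST and HB crosses. Larvae exposed in hydrated instant mashed-potato medium at 0.25, 0.5 and 1.0 mM final. Vehicle control: water with 1% Tween-80 and 3% ethanol. Survival of treated groups compared statistically with the vehicle control.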

[2] = Mutagenicity in Drosophila melanogaster somatic cells assessed as frequency of clone formation in ST crosses at 0.25 to 1 mM by SMART assay; format: ADME; settings: 1000 µM
Outline: (§1)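 Drosophila SMART wing-spot assay, ST and HB crosses. Third-instar larvae (72 ± 4 h) placed on hydrated instant mashed potato medium containing compound at 0.25, 0.5 or 1.0 mM final. Negative control: water with 1% Tween-80 and 3% ethanol. Statistics by Frei and Würgler two-sided U test, P≤0.05.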

[3] = system: Staphylococcus aureus; test: Antibacterial activity against Staphylococcus aureus JE2 assessed as bacterial growth inhibition at 32 ug/ml measured after 16 hrs by broth microdilution method; format: functional, organism-based
Outline: (§2)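 Broth microdilution in Mueller Hinton broth, triplicate. Direct colony suspension at 1.5 x 10^8 CFU/mL diluted to ~10^5 CFU/mL. Serial dilutions made from DMSO stocks at 1 mg/mL; vancomycin positive control, blank medium negative control. Incubated 16 h at optimum temperature. MIC is the lowest concentration without visible growth at 600 nm; mean of triplicate determinations.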

[4] = system: HeLa 229; test: Cytotoxicity against human HeLa 229 cells assessed as cell viability at 50 ug/ml after 24 hrs by CCK-8 assay relative to control; format: cell-based; settings: hela 229, 24 h
Outline: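 HeLa 229 cells kept in DMEM with 10% FBS and 1% penicillin/streptomycin at 37 °C, 5% CO2. Seeded at 5000 cells/well and dosed next day at 50 μg/mL in triplicate for 24 h, against DMSO-matched controls. CCK-8 reagent added for 2 h, then corrected absorbance read at 450 nm.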

[5] = system: Acinetobacter baumannii; test: Antibacterial activity against Acinetobacter baumannii ATCC 19606 assessed as bacterial growth inhibition at 32 ug/ml measured after 16 hrs by broth microdilution method; format: functional, organism-based; settings: ATCC 19606 = CIP 70.34 = JCM 6841
[6] = system: Escherichia coli; test: Antibacterial activity against Escherichia coli K12 assessed as bacterial growth inhibition at 32 ug/ml measured after 16 hrs by broth microdilution method; format: functional, organism-based; settings: K-12; outline: as §2
[7] = system: Pseudomonas aeruginosa; test: Antibacterial activity against Pseudomonas aeruginosa ATCC 27853 assessed as bacterial growth inhibition at 32 ug/ml measured after 16 hrs by broth microdilution method; format: functional, organism-based
[8] = system: Klebsiella pneumoniae; test: Antibacterial activity against Klebsiella pneumoniae ATCC 700603 assessed as bacterial growth inhibition at 32 ug/ml measured after 16 hrs by broth microdilution method; format: functional, organism-based
[9] = Mutagenicity in Drosophila melanogaster somatic cells assessed as frequency of clone formation in HB crosses at 0.25 to 1 mM by SMART assay; format: ADME; settings: 1000 µM; outline: as §1
[10] = system: Cryptococcus neoformans; test: Antifungal activity against Cryptococcus neoformans var. grubii H99 ATCC […] as fungal growth inhibition at 32 ug/ml measured after 16 hrs by broth microdilution method; format: functional, organism-based; settings: var. grubii H99 ATCC 208821
[11] = system: Staphylococcus aureus; test: Antibacterial activity against methicillin-resistant Staphylococcus aureus ATCC 43300 assessed as bacterial growth inhibition at 32 ug/ml measured after 16 hrs by broth microdilution method; format: functional, organism-based
[12] = system: Chlamydia trachomatis; test: Anti-chlamydial activity against Chlamydia trachomatis Serovar LGV-L2 infected in Hep2 cells assessed as inhibition of chlamydial inclusion at 50 ug/ml treated at 8 hrs post infection and measured at 24 hrs post-infection by immunofluorescence assay; format: functional, organism-based
Outline: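 HEp-2 cells infected with C. trachomatis serovar L2. Compounds at 50 μg/mL added 8 hpi; inclusion number and size assessed by immunofluorescence at 24 hpi against untreated cells. Cell morphology and viability checked by phase-contrast microscopy.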

[13] = system: Escherichia coli; test: Antibacterial activity against Escherichia coli ATCC 25922 assessed as bacterial growth inhibition at 32 ug/ml measured after 16 hrs by broth microdilution method; format: functional, organism-based
[14] = system: Candida albicans; test: Antifungal activity against Candida albicans ATCC 90028 assessed as fungal growth inhibition at 32 ug/ml measured after 16 hrs by broth microdilution method; format: functional, organism-based
[15] = system: Chlamydia trachomatis; test: Anti-Chlamydial activity against Chlamydia trachomatis Serovar LGV-L2 infected in Hep2 cells assessed as reduction in size and number of chlamydial inclusion at 4 ug/ml treated at 8 hrs post-infection and 24 hrs later re-infecting fresh Hep2 cells monolayer with infected cells and measured at 24 hrs post re-infection by immunofluorescence staining based microscopy analysis; format: functional, organism-based
Outline: (§3)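 HEp-2 cells in DMEM with 10% FBS, infected with C. trachomatis L2 at MOI 1. Compounds added 8 hpi in triplicate; DMSO stocks at 50 mg/mL. At 24 hpi lysates collected in sucrose storage medium, frozen at −80 °C, and used to infect fresh HEp-2 monolayers in 10-fold dilutions. After 24 h, stained with goat anti-MOMP and Alexa488 secondary. Inclusions counted in 15 fields at 20x; IFU = mean count per field corrected for dilution.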

[16] = system: Chlamydia trachomatis; test: Anti-Chlamydial activity against Chlamydia trachomatis Serovar LGV-L2 infected in Hep2 cells assessed as reduction in size and number of chlamydial inclusion at 1 ug/ml treated at 8 hrs post-infection and 24 hrs later re-infecting fresh Hep2 cells monolayer with infected cells and measured at 24 hrs post re-infection by immunofluorescence staining based microscopy analysis; format: functional, organism-based; outline: as §3
[17] = system: HEp-2; test: Toxicity in human Hep2 cells infected with Chlamydia trachomatis Serovar LGV-L2 assessed as cell morphology at 50 ug/ml treated at 8 hrs post-infection and measured at 24 hrs post-infection by phase contrast microscopy; format: cell-based
Outline: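 HEp-2 cells grown in DMEM with 2% L-glutamine and 10% FBS at 37 °C, infected with C. trachomatis serovar L2. Compound at 50 μg/mL added 8 h post-infection, then incubated 16 h more (24 h total). Cell morphology and viability checked by phase-contrast microscopy alongside untreated infected cells.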

[18] = system: Chlamydia trachomatis; test: Anti-chlamydial activity against Chlamydia trachomatis Serovar LGV-L2 infected in Hep2 cells assessed as reduction in chlamydial inclusion growth by measuring appearance of small and irregular inclusions at 3 ug/ml treated at 8 hrs post-infection and 24 hrs later re-infecting fresh Hep2 cells monolayer with infected cells and measured at 24 hrs post re-infection by immunofluorescence staining based microscopy analysis; format: functional, organism-based; outline: as §3
[19] = Drug metabolism in human liver microsomes assessed as amount of drug modified at 1 ug/ml […] in presence of NADPH by LC-MS/MS analysis; format: ADME, Microsome; settings: read-out: Drug metabolism
[20] = system: Chlamydia trachomatis; test: Anti-chlamydial activity against Chlamydia trachomatis Serovar LGV-L2 infected in Hep2 cells assessed as reduction in chlamydial infectivity by measuring decrease in inclusion forming units at 50 ug/ml treated at 8 hrs post-infection and 24 hrs later re-infecting fresh Hep2 cells monolayer with infected cells and measured at 24 hrs post re-infection by immunofluorescence staining based microscopy analysis; format: functional, organism-based; outline: as §3
[21] = system: HaCaT; test: Cytotoxicity against immortal human HaCaT cells assessed as reduction in cell viability at 50 ug/ml after 24 hrs by CCK-8 assay; format: cell-based
Outline: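 HeLa 229 and HaCaT cells in DMEM with 10% FBS and 1% penicillin/streptomycin, 37 °C, 5% CO2, seeded at 5000 cells/well. Next day treated with 50 μg/mL in triplicate, with matching DMSO controls. After 24 h, CCK-8 added for 2 h; corrected absorbance read at 450 nm.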

[22] = Stability of the compound in simulated gastric fluid at 50 uM and pH 1.2 at 37 degree C measured up to 120 mins by HPLC-ESI/MS analysis; settings: simulated gi fluid, pH 1.2, 2 h
[23] = Stability of compound in human liver microsomes at 1 ug/ml measured up to 60 mins in absence of NADPH by LC-MS/MS analysis; format: ADME, Microsome; settings: 1 h
Outline: (§4)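 Human liver microsomes (1.0 mg/mL protein) in 100 mM phosphate pH 7.4 with 10 mM MgCl2 and 2 mM NADPH, preincubated 10 min at 37 °C. Reaction started with compound at 1 μg/mL. Sampled at 0, 5, 15, 20, 30, 45 and 60 min and quenched in methanol with internal standard. Controls: no NADPH (negative), testosterone (positive). Analysed by LC-MS/MS, triplicate.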

[24] = Intrinsic clearance in human liver microsomes at 1 ug/ml measured per mg protein up to 60 mins by LC-MS/MS analysis; format: ADME, Microsome; settings: microsomes, 1 h; outline: as §4
[25] = Stability of compound in mouse pre-heated plasma at 50 uM incubated up to 120 mins by HPLC-ESI/MS analysis; format: ADME, cell-free; settings: 2 h
Outline: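 Compounds from 2.5 mM DMSO stocks incubated at 50 μM final in mouse plasma diluted to 80% with PBS, preheated, 37 °C, shaking. Sampled at 0, 15, 30, 60, 90 and 120 min and quenched with cold acetonitrile. Centrifuged; supernatant analysed by HPLC-ESI-MS. Peak area reported relative to time zero. Enalapril positive control; triplicate.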

[26] = Hepatic intrinsic clearance in human liver microsomes at 1 ug/ml measured per kg body weight up to 60 mins by LC-MS/MS analysis; format: ADME, Microsome; settings: 1 h
[27] = Half life in human liver microsomes at 1 ug/ml measured up to 60 mins by LC-MS/MS analysis; format: ADME, Microsome; settings: microsomes, 1 h; outline: as §4
[28] = system: Chlamydia trachomatis; test: Anti-chlamydial activity against Chlamydia trachomatis Serovar LGV-L2 infected in Hep2 cells assessed as reduction in chlamydial inclusion growth by measuring appearance of small and irregular inclusions at 128 ug/ml treated at 8 hrs post-infection and 24 hrs later re-infecting fresh Hep2 cells monolayer with infected cells and measured at 24 hrs post re-infection by immunofluorescence staining based microscopy analysis; format: functional, organism-based; outline: as §3
[29] = system: Haemophilus influenzae; test: Antimicrobial activity against Haemophilus influenzae H2192 assessed as bacterial growth inhibition measured after 18 to 20 hrs; format: functional
[30] = system: Neisseria meningitidis; test: Antimicrobial activity against Neisseria meningitidis MC58 assessed as bacterial growth inhibition measured after 18 to 20 hrs; format: functional
[31] = system: Chlamydia trachomatis; test: Anti-Chlamydial activity against Chlamydia trachomatis Serovar LGV-L2 infected in Hep2 cells assessed as reduction in size and number of chlamydial inclusion at 50 ug/ml treated at 8 hrs post-infection and 24 hrs later re-infecting fresh Hep2 cells monolayer with infected cells and measured at 24 hrs post re-infection by immunofluorescence staining based microscopy analysis; format: functional, organism-based; outline: as §3

CC(C)(C(=O)NCCSc1ccc(Cl)cc1)S(=O)(=O)c1ccc(C(F)(F)F)cn1
Activity [1]: Non-Toxic
Activity [2]: Non-Toxic
inhibition [3]: inactive
Activity [4]: < 65%
inhibition [5]: inactive
inhibition [6]: inactive
inhibition [7]: inactive
inhibition [8]: inactive
Activity [9]: Non-Toxic
inhibition [10]: inactive
inhibition [11]: inactive
inhibition [12]: inactive
inhibition [13]: inactive
inhibition [14]: inactive

CC[C@H]1OC(=O)[C@H](C)[C@@H](O[C@H]2C[C@@](C)(OC)[C@@H](O)[C@H](C)O2)[C@H](C)[C@@H](O[C@@H]2O[C@H](C)C[C@H](N(C)C)[C@H]2O)[C@](C)(O)C[C@@H](C)CN(C)[C@H](C)[C@@H](O)[C@]1(C)O
inhibition [15]: Active

C[C@H]1c2cccc(O)c2C(=O)C2=C(O)[C@]3(O)C(=O)C(C(N)=O)=C(O)[C@@H](N(C)C)[C@@H]3[C@@H](O)[C@@H]21
inhibition [16]: Active

CC(C)(Sc1ccc(C(F)(F)F)cn1)C(=O)NCCCc1ccccc1
Activity [17]: Toxic

CC1(C)S[C@@H]2[C@H](NC(=O)Cc3ccccc3)C(=O)N2[C@H]1C(=O)O
inhibition [18]: Active

CC(C)(C(=O)NCCOc1ccccc1)S(=O)(=O)c1ccc(C(F)(F)F)cc1
metabolised at 10 min, 1 ug/ml [19]: 90%
inhibition [20]: Active
Activity [1]: Non-Toxic
Activity [21]: Non-Toxic
Stability [22]: Stable
Stability [23]: Stable
Activity [2]: Non-Toxic
inhibition [3]: inactive
Activity [4]: < 65%
inhibition [5]: inactive
inhibition [6]: inactive
inhibition [7]: inactive
inhibition [8]: inactive
microsomal intrinsic clearance [24]: 233.77 µL/min
Stability [25]: Stable
Activity [9]: Non-Toxic
inhibition [10]: inactive
inhibition [11]: inactive
inhibition [12]: Active
CLH [26]: 1840 mL/min/kg
inhibition [13]: inactive
inhibition [14]: inactive
t1/2 [27]: 2.98 min

CN[C@@H]1[C@H](O)[C@H](NC)[C@H]2O[C@@]3(O)C(=O)C[C@@H](C)O[C@H]3O[C@@H]2[C@H]1O
inhibition [28]: Active

CC(C)(C(=O)NCCCc1ccccc1)S(=O)(=O)c1ccc(C(F)(F)F)cn1
inhibition [20]: Active
Activity [29]: 8 µg/mL
Activity [30]: 16 µg/mL
inhibition [31]: Active
